Calls of active or inactive are those of the source. No cut-off for these calls is given here.
Legend:
[1] = test system: HCT-116; test: Antiproliferative activity against human HCT116 cells assessed as growth inhibition; type: functional
Procedure, shortened: (§1)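 NCI-60 screen: single-dose pre-screen at 10 μM, then five concentrations from 0.01 to 100 μM. Values beyond the tested range are recorded as 0.01 or 100 μM.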

[2] = test system: DU-145; test: Antiproliferative activity against human DU145 cells assessed as growth inhibition; type: functional; procedure, shortened: as §1
[3] = test system: MCF7; test: Antiproliferative activity against human MCF7 cells assessed as growth inhibition; type: functional; procedure, shortened: as §1
[4] = test system: OVCAR-3; test: Antiproliferative activity against human OVCAR3 cells assessed as growth inhibition; type: functional; procedure, shortened: as §1
[5] = Toxicity in zebrafish embryo assessed as survival at 0.01 uM preincubated for 1 hr measured after 96 hrs (reference value: 82.5 +/- 8.4%); set-up: species or system Danio rerio; conditions: zebrafish embryos
[6] = test system: SF-539; test: Antiproliferative activity against human SF539 cells assessed as growth inhibition; type: functional; procedure, shortened: as §1
[7] = Toxicity in zebrafish embryo assessed as survival at 1 uM preincubated for 1 hr measured after 48 hrs (reference value: 84.4 +/- 8.5%); set-up: species or system Danio rerio; conditions: zebrafish embryos
[8] = test system: UACC-62; test: Antiproliferative activity against human UACC62 cells assessed as growth inhibition; type: functional; procedure, shortened: as §1
[9] = Toxicity in zebrafish embryo assessed as survival at 0.01 uM preincubated for 1 hr measured after 72 hrs (reference value: 82.5 +/- 8.4%); set-up: species or system Danio rerio; conditions: zebrafish embryos
[10] = Toxicity in zebrafish embryo assessed as survival at 1 uM preincubated for 1 hr measured after 120 hrs (reference value: 82.5 +/- 8.4%); set-up: species or system Danio rerio; conditions: zebrafish embryos
[11] = Toxicity in zebrafish embryo assessed as survival at 0.1 uM preincubated for 1 hr measured after 120 hrs (reference value: 82.5 +/- 8.4%); set-up: species or system Danio rerio; conditions: zebrafish embryos
[12] = test system: SN12C; test: Antiproliferative activity against human SN12C cells assessed as growth inhibition; type: functional; procedure, shortened: as §1
[13] = Toxicity in zebrafish embryo assessed as survival at 1 uM preincubated for 1 hr measured after 24 hrs (reference value: 86.2 +/- 8.5%); set-up: species or system Danio rerio; conditions: zebrafish embryos
[14] = Toxicity in zebrafish embryo assessed as survival at 0.1 uM preincubated for 1 hr measured after 24 hrs (reference value: 86.2 +/- 8.5%); set-up: species or system Danio rerio; conditions: zebrafish embryos
[15] = Toxicity in zebrafish embryo assessed as survival at 1 uM preincubated for 1 hr measured after 72 hrs (reference value: 82.5 +/- 8.4%); set-up: species or system Danio rerio; conditions: zebrafish embryos
[16] = Toxicity in zebrafish embryo assessed as survival at 0.01 uM preincubated for 1 hr measured after 120 hrs (reference value: 82.5 +/- 8.4%); set-up: species or system Danio rerio; conditions: zebrafish embryos
[17] = Toxicity in zebrafish embryo assessed as survival at 10 uM preincubated for 1 hr measured after 24 to 120 hrs (reference value: 82.5 to 86.2%); set-up: species or system Danio rerio; conditions: zebrafish embryos
[18] = Toxicity in zebrafish embryo assessed as survival at 0.1 uM preincubated for 1 hr measured after 72 hrs (reference value: 82.5 +/- 8.4%); set-up: species or system Danio rerio; conditions: zebrafish embryos
[19] = Toxicity in zebrafish embryo assessed as survival at 0.01 uM preincubated for 1 hr measured after 24 hrs (reference value: 86.2 +/- 8.5%); set-up: species or system Danio rerio; conditions: zebrafish embryos
[20] = Toxicity in zebrafish embryo assessed as survival at 0.1 uM preincubated for 1 hr measured after 96 hrs (reference value: 82.5 +/- 8.4%); set-up: species or system Danio rerio; conditions: zebrafish embryos
[21] = test system: HOP-62; test: Antiproliferative activity against human HOP62 cells assessed as growth inhibition; type: functional; procedure, shortened: as §1
[22] = molecular target: T1, DNA topoisomerase 1 (Homo sapiens) (UniProt P11387); test: Inhibition of recombinant Top1 (unknown origin) assessed as Top 1 mediated DNA cleavage using 3'-[32P]-labeled 117 bp DNA as substrate at 0.1 to 100 uM after 20 mins by PAGE analysis
T1 sequence (whole entry): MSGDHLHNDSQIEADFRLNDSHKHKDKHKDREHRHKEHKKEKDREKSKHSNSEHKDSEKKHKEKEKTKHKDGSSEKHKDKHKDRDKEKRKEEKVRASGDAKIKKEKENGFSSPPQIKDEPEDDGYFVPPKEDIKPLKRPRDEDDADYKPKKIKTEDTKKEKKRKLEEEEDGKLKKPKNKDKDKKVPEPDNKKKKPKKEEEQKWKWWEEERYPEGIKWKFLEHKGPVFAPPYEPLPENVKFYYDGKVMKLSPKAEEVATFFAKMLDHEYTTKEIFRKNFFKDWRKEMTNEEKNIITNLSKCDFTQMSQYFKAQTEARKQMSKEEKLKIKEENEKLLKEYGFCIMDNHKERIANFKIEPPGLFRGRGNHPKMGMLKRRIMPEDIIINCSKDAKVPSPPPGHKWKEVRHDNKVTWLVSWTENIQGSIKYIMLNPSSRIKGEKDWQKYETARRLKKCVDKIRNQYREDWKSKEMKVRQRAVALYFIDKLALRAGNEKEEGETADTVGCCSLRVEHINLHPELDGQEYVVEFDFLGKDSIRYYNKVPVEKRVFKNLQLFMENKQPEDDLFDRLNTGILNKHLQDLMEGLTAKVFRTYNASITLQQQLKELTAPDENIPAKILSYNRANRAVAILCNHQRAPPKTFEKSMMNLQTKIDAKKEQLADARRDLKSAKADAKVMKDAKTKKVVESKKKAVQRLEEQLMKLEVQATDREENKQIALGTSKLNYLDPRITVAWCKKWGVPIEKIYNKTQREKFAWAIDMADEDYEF
Procedure, shortened: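 About 2 nM 3'-[32P]-labeled DNA with recombinant Top1 in 10 mM Tris-HCl pH 7.5, 50 mM KCl, 5 mM MgCl2, 0.1 mM EDTA, 15 μg/mL BSA, 25 °C, 20 min. Compound at 0.1, 1, 10 and 100 μM. Stopped with 0.5% SDS and formamide dye, then run on 20% denaturing PAGE with phosphorimaging.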

[23] = Toxicity in zebrafish embryo assessed as survival at 0.01 uM preincubated for 1 hr measured after 48 hrs (reference value: 84.4 +/- 8.5%); set-up: species or system Danio rerio; conditions: zebrafish embryos
[24] = Toxicity in zebrafish embryo assessed as survival at 1 uM preincubated for 1 hr measured after 96 hrs (reference value: 82.5 +/- 8.4%); set-up: species or system Danio rerio; conditions: zebrafish embryos
[25] = Toxicity in zebrafish embryo assessed as survival at 0.1 uM preincubated for 1 hr measured after 48 hrs (reference value: 84.4 +/- 8.5%); set-up: species or system Danio rerio; conditions: zebrafish embryos

Row | Structure (SMILES) | GI50 [1] | GI50 [2] | GI50 [3] | GI50 [4] | GI50 [6] | GI50 [8] | GI50 [12] | GI50 [21] | Top1-mediated DNA cleavage activity (active/not active) [22] | further results
1 | COc1cnc2c(c1)C(=O)c1c-2n(CCCn2ccnc2)c(=O)c2cc(F)ccc12 | < 10 nM | < 10 nM | < 10 nM | 43 nM | 24 nM | 16 nM | < 10 nM | < 10 nM | Active | survival at 96 h, 0.01 µM [5]: 87.5%; survival at 48 h, 1 µM [7]: 0%; survival at 72 h, 0.01 µM [9]: 87.5%; survival at 120 h, 1 µM [10]: 0%; survival at 120 h, 0.1 µM [11]: 45.6%; survival at 24 h, 1 µM [13]: 28.8%; survival at 24 h, 0.1 µM [14]: 86.2%; survival at 72 h, 1 µM [15]: 0%; survival at 120 h, 0.01 µM [16]: 87.5%; survival at 10 µM [17]: 0%; survival at 72 h, 0.1 µM [18]: 45.6%; survival at 24 h, 0.01 µM [19]: 87.5%; survival at 96 h, 0.1 µM [20]: 45.6%; survival at 48 h, 0.01 µM [23]: 87.5%; survival at 96 h, 1 µM [24]: 0%; survival at 48 h, 0.1 µM [25]: 62.5%
2 | CCNCCCn1c2c(c3ccc(F)cc3c1=O)C(=O)c1cc(OC)cnc1-2 | 136 nM | 215 nM | 42 nM | 282 nM | 320 nM | 341 nM | 151 nM | 149 nM | Active | –
3 | COc1cnc2c(c1)C(=O)c1c-2n(CCCN2CCOCC2)c(=O)c2cc(F)ccc12 | 115 nM | 341 nM | 44 nM | 250 nM | 228 nM | 235 nM | 320 nM | 187 nM | Active | –
4 | O=C1c2ccccc2-c2c1c1ccc([N+](=O)[O-])cc1c(=O)n2CCCn1ccnc1 | – | – | – | – | – | – | – | – | Active | –
5 | O=C1c2ccccc2-c2c1c1ccc(Cl)cc1c(=O)n2CCCn1ccnc1 | – | – | 31 nM | – | – | 74 nM | 110 nM | – | Active | –
6 | COc1cnc2c(c1)C(=O)c1c-2n(CCCn2ccnc2)c(=O)c2cc([N+](=O)[O-])ccc12 | – | – | – | – | – | – | – | – | Active | survival at 96 h, 0.01 µM [5]: 45%; survival at 48 h, 1 µM [7]: 0%; survival at 72 h, 0.01 µM [9]: 45%; survival at 120 h, 1 µM [10]: 0%; survival at 120 h, 0.1 µM [11]: 0%; survival at 24 h, 1 µM [13]: 0%; survival at 24 h, 0.1 µM [14]: 5.6%; survival at 72 h, 1 µM [15]: 0%; survival at 120 h, 0.01 µM [16]: 45%; survival at 10 µM [17]: 0%; survival at 72 h, 0.1 µM [18]: 0%; survival at 24 h, 0.01 µM [19]: 62.5%; survival at 96 h, 0.1 µM [20]: 0%; survival at 48 h, 0.01 µM [23]: 55.6%; survival at 96 h, 1 µM [24]: 0%; survival at 48 h, 0.1 µM [25]: 0%
7 | COc1cnc2c(c1)C(=O)c1c-2n(CCCN2CCOCC2)c(=O)c2cc(Cl)ccc12 | 160 nM | 410 nM | 90 nM | 780 nM | 230 nM | 180 nM | – | 270 nM | Active | –
8 | CNCCCn1c2c(c3ccc(F)cc3c1=O)C(=O)c1cc(OC)cnc1-2 | 143 nM | 202 nM | 34 nM | 263 nM | 368 nM | 608 nM | 211 nM | 142 nM | inactive | –
9 | COc1cnc2c(c1)C(=O)c1c-2n(CCCNC(C)C)c(=O)c2cc(Cl)ccc12 | 138 nM | 173 nM | 37 nM | 1390 nM | 554 nM | 303 nM | 417 nM | 70 nM | Active | –
10 | COc1cnc2c(c1)C(=O)c1c-2n(CCCNC2=NCCS2)c(=O)c2cc(Cl)ccc12 | 350 nM | 92 nM | 36 nM | 1300 nM | 470 nM | 95 nM | – | 42 nM | Active | –
